# Source: ChEMBL document CHEMBL1155224, “Discovery of new inhibitors of resistant Streptococcus pneumoniae penicillin binding protein (PBP) 2x by structure-based virtual screening” (J Med Chem, 2009)
# Substitutions are numbered along the chain they refer to. Activity calls are given as the source filed them. The rule behind the calls is not given here.
# What was measured:
# [1] = target: T1, Penicillin-binding protein 2X (Streptococcus pneumoniae R6) (UniProt P59676); experiment: (§1) Inhibition of penicillin-sensitive Streptococcus pneumoniae R6 PBP2X preincubated for 1 hr before addition of substrate (R)-[2-(benzoylamino)propionylsulfanyl]acetic acid
# T1 sequence (whole entry): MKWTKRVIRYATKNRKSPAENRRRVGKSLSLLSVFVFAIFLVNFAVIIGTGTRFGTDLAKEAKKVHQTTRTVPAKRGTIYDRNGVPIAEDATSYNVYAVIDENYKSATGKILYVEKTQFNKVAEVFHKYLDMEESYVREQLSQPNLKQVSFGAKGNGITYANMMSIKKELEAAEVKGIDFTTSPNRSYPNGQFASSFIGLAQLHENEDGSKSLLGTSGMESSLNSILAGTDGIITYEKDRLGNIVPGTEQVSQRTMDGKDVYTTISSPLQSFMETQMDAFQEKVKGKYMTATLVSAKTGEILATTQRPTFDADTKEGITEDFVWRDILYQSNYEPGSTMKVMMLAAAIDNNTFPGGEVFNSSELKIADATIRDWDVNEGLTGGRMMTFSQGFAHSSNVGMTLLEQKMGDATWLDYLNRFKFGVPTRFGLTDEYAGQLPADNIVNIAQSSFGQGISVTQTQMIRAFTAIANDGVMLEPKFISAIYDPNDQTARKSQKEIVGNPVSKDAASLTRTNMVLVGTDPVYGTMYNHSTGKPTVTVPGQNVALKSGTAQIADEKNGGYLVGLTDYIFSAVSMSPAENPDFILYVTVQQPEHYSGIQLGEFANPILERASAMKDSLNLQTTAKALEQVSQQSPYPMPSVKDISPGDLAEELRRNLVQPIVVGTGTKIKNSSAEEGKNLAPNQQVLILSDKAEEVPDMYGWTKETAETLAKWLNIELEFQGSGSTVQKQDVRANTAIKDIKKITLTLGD
# Outline: (§2)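 Compounds taken from 100 mM DMF stocks (1% DMF final) and preincubated with 0.09 μM R6-PBP2x in 10 mM sodium phosphate pH 7.0 with 0.01 mg/mL BSA, 60 min, 25 °C. Spontaneous hydrolysis without enzyme measured. Triplicates. IC50 fitted from residual activity versus decreasing inhibitor concentration, with 0.01% Triton X-100.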
# [2] = target: T2, Penicillin-binding protein 2x (Streptococcus pneumoniae serotype 4 (strain ATCC BAA-334 / TIGR4)) (UniProt P14677); experiment: (§3) Inhibition of penicillin-resistant Streptococcus pneumoniae 5204 PBP2X preincubated for 4 hrs before addition of substrate (R)-[2-(benzoylamino)propionylsulfanyl]acetic acid
# T2 sequence (whole entry): T1 sequence (whole entry) with M385T
# Outline: (§4)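 0.6 μM 5204-PBP2x preincubated 4 h at 25 °C with inhibitor in 10 mM sodium phosphate pH 7.0, 70 mM D-alanine, 0.01 mg/mL BSA, 1% DMF, 0.01% Triton X-100. Assays were run in triplicate, and IC50 was fitted from residual activity versus decreasing inhibitor concentrations.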
# [3] = Inhibition of Streptococcus pneumoniae PBP1B after 60 mins by SDS-PAGE; conditions: read-out: IC50
# Outline: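 Test compounds incubated with 0.7 μM PBP1b in 10 mM sodium phosphate pH 7.0 for 60 min at 30 °C. Remaining active enzyme counter-labeled with 10 μM fluorescein-labeled ampicillin for 20 min. Reaction stopped, proteins separated by SDS-PAGE and read by fluorescence imaging with background subtracted.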
# [4] = target: T3, Penicillin-binding protein 2X (Streptococcus pneumoniae R6, UniProt P59676); experiment: as §1; outline: as §2
# T3 sequence (P59676 whole entry): T1 sequence (whole entry)
# [5] = target: T2, Penicillin-binding protein 2x (Streptococcus pneumoniae serotype 4 (strain ATCC BAA-334 / TIGR4)); experiment: Inhibition of penicillin-resistant Streptococcus pneumoniae 5204 PBP2X; outline: as §4
# [6] = target: Penicillin-binding protein 2x (Streptococcus pneumoniae serotype 4 (strain ATCC BAA-334 / TIGR4), UniProt P14677); experiment: as §3; outline: as §4
# Chain of Penicillin-binding protein 2x (P14677 whole entry, looked up): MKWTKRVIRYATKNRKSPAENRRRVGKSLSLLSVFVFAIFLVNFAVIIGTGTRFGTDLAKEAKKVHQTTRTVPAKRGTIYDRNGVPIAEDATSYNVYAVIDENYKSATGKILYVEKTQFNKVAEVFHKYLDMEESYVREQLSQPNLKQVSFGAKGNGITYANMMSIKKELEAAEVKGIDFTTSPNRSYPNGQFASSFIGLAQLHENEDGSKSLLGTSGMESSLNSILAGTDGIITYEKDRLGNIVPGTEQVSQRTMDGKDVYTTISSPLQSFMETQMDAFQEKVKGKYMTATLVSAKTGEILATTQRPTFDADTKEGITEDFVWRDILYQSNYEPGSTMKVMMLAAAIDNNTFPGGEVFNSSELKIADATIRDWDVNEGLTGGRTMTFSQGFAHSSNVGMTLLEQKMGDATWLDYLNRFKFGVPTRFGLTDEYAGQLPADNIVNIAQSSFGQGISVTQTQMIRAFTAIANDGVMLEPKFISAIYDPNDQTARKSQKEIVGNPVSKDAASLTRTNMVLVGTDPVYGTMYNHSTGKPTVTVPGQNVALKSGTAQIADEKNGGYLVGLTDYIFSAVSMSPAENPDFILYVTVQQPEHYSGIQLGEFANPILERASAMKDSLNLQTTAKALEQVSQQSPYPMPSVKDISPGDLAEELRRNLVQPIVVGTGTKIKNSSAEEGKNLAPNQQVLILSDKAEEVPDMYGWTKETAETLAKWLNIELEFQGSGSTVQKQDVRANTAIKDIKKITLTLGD
# [7] = target: T2, Penicillin-binding protein 2x (Streptococcus pneumoniae serotype 4 (strain ATCC BAA-334 / TIGR4)); experiment: Inhibition of penicillin-resistant Streptococcus pneumoniae 5204 PBP2X assessed as residual activity at 100 uM preincubated for 1 hr before addition of substrate (R)-[2-(benzoylamino)propionylsulfanyl]acetic acid
Compound,Activity [1],Activity [2],further results
CC(=O)OCC1=C(C(=O)O)N2C(=O)[C@@H](NC(=O)Cc3cccs3)[C@H]2SC1,Active,Active,–
Nc1nc(/C(=N/O)C(=O)N[C@@H]2C(=O)N3C(C(=O)O)=C(/C=C4\CCN([C@@H]5CCNC5)C4=O)CS[C@H]23)ns1,Active,Active,–
CCn1c2ccccc2c2cc(/C=C3\S/C(=N\c4ccccc4)N(C(C(=O)O)c4ccccc4)C3=O)ccc21 (stereo not given),inactive,inactive,–
O=C(O)c1cc(-c2ccc(/C=C3\S/C(=N\c4ccccc4)N(c4ccccc4)C3=O)o2)ccc1Cl,inactive,inactive,–
O=C(COc1ccccc1)N[C@H]1CON([C@@]2(C(=O)O)CCC(=O)O2)C1=O,Active,Active,–
CC(NC(=O)C(C)NC(=O)CCCCCN)C(=O)O (stereo not given),inactive,inactive,–
CCn1c2ccccc2c2cc(/C=C3\S/C(=N\C(Cc4ccccc4)C(=O)O)N(c4ccccc4)C3=O)ccc21 (stereo not given),inactive,inactive,–
N[C@@H](C(=O)N[C@@H]1C(=O)N2C(C(=O)O)=C(Cl)CC[C@H]12)c1ccccc1,Active,Active,–
C[C@@H](O)[C@H]1C(=O)N2C(C(=O)O)=C(S[C@@H]3CN[C@H](C(=O)N(C)C)C3)[C@H](C)[C@H]12,Active,Active,–
C[C@@H](O)[C@H]1C(=O)N2C(C(=O)[O-])=C(SC3Cn4cnc[n+]4C3)[C@H](C)[C@H]12 (stereo not given in full),Active,Active,–
CCC1C(=O)N2CC1CC(OC)=C2C(=O)O (stereo not given),Active,Active,–
CC=CC1=C(C(=O)O)N2C(=O)[C@@H](NC(=O)[C@H](N)c3ccc(O)cc3)[C@H]2SC1,Active,Active,–
O=C(Cc1cccs1)N[C@@H]1C(=O)N2C(C(=O)O)=C(/C=C/c3ccc([N+](=O)[O-])cc3[N+](=O)[O-])CS[C@H]12,Active,Active,–
N[C@@H](C(=O)N[C@@H]1C(=O)N2C(C(=O)O)=C(Cl)CS[C@H]12)c1ccccc1,Active,Active,–
CCn1c2ccccc2c2cc(/C=C3\S/C(=N\c4ccccc4)N(C(C(=O)O)C(C)C)C3=O)ccc21 (stereo not given),inactive,inactive,–
CCO/N=C(\C(=O)N[C@@H]1C(=O)N2C(C(=O)[O-])=C(C[n+]3cccc4c3ncn4CCCNC)CS[C@H]12)c1nsc(N)n1,Active,Active,–
C[C@H]1COc2c(N3CCN(C)CC3)c(F)cc3c(=O)c(C(=O)O)cn1c23,Active,Active,–
CC(=O)NC1CON(C2(C(=O)O)CCC(=O)O2)C1=O (stereo not given),Active,Active,–
CO/N=C(\C(=O)N[C@@H]1C(=O)N2C(C(=O)O)=C(COC(N)=O)CS[C@H]12)c1ccco1,Active,Active,–
C=CC1=C(C(=O)O)N2C(=O)[C@@H](NC(=O)/C(=N\O)c3csc(N)n3)[C@H]2SC1,Active,Active,–
CC1(C)S[C@@H]2[C@H](NC(=O)[C@H](N)c3ccccc3)C(=O)N2[C@H]1C(=O)O,Active,Active,–

Compound,Activity [1],Activity [2],further results
C[C@@H](O)[C@H]1C(=O)N2C(C(=O)O)=C(SCCNC=N)C[C@H]12,Active,Active,–
C[C@@H](O)[C@H]1C(=O)N2C(C(=O)O)=C(SC3CN(C4=NCCS4)C3)[C@H](C)[C@H]12,Active,Active,–
CCO/N=C(\C(=O)NC1C(=O)N2C(C(=O)[O-])=CC(/C=C/Sc3cc[n+](C)cc3)SC12)c1nsc(N)n1 (stereo not given),Active,Active,–
Cc1cc(Cl)ccc1NC(=O)Nc1c(Oc2ccc(Cl)cc2)ccc(Cl)c1S(=O)(=O)O,–,–,IC50 [3]: 259 µM; IC50 [4]: 336 µM; Activity [5]: Active; IC50 [6]: 71 µM; Activity [7]: 50%
CO/N=C(\C(=O)N[C@@H]1C(=O)N2C(C(=O)OCOC(=O)C(C)(C)C)=C(/C=C\c3scnc3C)CS[C@H]12)c1csc(N)n1,Active,Active,–
CC1(C)S[C@@H]2[C@H](NC(=O)[C@H](N)c3ccc(O)cc3)C(=O)N2[C@H]1C(=O)O,Active,Active,–
CC(=O)C[n+]1ccc(SCC2=C(C(=O)[O-])N3C(=O)[C@@H](NC(=O)/C(=N/OC4CCCC4)c4csc(N)n4)[C@H]3SC2)cc1,Active,Active,–
C[C@H]1NCc2cc(-c3ccc4c(=O)c(C(=O)O)cn(C5CC5)c4c3OC(F)F)ccc21,Active,Active,–
COc1c(N2CCNC(C)C2)c(F)cc2c(=O)c(C(=O)O)cn(C3CC3)c12 (stereo not given),Active,Active,–
CC(=N)N1CC[C@H](SC2=C(C(=O)O)N3C(=O)[C@H]([C@@H](C)O)[C@H]3C2)C1,Active,Active,–
Nc1cc(SCSC2=C(C(=O)O)N3C(=O)[C@@H](NC(=O)/C(=N/O)c4nc(N)sc4Cl)[C@H]3SC2)nc(N)n1,Active,Active,–
CO[C@H]1CCC[C@H]2C1=C(C(=O)O)N1C(=O)[C@H]([C@@H](C)O)[C@@H]21,Active,Active,–
CO/N=C(\C(=O)N[C@@H]1C(=O)N2C(C(=O)O)=C(COC(C)=O)CS[C@H]12)c1csc(N)n1,Active,Active,–
C[C@@H](NC(=O)c1ccccc1)C(=O)SCC(=O)O,Active,Active,–
CC/C=C(\C(=O)N[C@@H]1C(=O)N2C(C(=O)O)=C(COC(N)=O)CS[C@H]12)c1csc(N)n1,Active,Active,–
Cc1cc(SCC2=C(C(=O)[O-])N3C[C@@H](NC(=O)CSc4c(Cl)cc(/C=C/C(=O)NCC(=O)[O-])cc4Cl)[C@H]3SC2)cc(C)[n+]1CCC[N+]1(C)CCOCC1,Active,Active,–
C[C@@H](O)[C@H]1C(=O)N2C(C(=O)O)=C([C@H]3CCCO3)S[C@H]12,Active,Active,–
CO/N=C(\C(=O)N[C@@H]1C(=O)N2C(C(=O)O)=C(CSc3nc(=O)c(O)nn3C)CS[C@H]12)c1csc(N)n1,Active,Active,–
COCC1=C(C(=O)O)N2C(=O)[C@@H](NC(=O)/C(=N\OC)c3csc(N)n3)[C@H]2SC1,Active,Active,–
NCCSCc1cnccc1SC1=C(C(=O)O)N2C(=O)[C@@H](NC(=O)/C(=N\O)c3nc(N)sc3Cl)[C@H]2SC1,Active,Active,–
